Results published in ChEMBL document CHEMBL3259660, “Haloemodin as novel antibacterial agent inhibiting DNA gyrase and bacterial topoisomerase I” (J Med Chem, 2014).
≈ marks a conversion by molar mass, not a printed value.

Legend:
Staphylococcus aureus = test: Antibacterial activity against methicillin-sensitive Staphylococcus aureus assessed as growth inhibition by agar dilution assay; format: functional
Summary of the method: (§1)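 Agar dilution MIC per CLSI (aerobic and anaerobic methods); compounds dissolved in DMSO, reference antibiotics in sterile water. MIC taken as lowest concentration with no visible growth; determined at least twice on separate days, higher value reported. Clinical isolate ranges summarized as MIC50/MIC90.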

[1] = test system: Brevibacillus laterosporus; test: Antibacterial activity against Brevibacillus laterosporus ATCC 64 assessed as growth inhibition by agar dilution assay; format: functional
Streptococcus pneumoniae = test: Antibacterial activity against Streptococcus pneumoniae ATCC 49619 assessed as growth inhibition by agar dilution assay; format: functional; summary of the method: as §1
Pseudomonas aeruginosa = test: Antibacterial activity against Pseudomonas aeruginosa ATCC 27853 assessed as growth inhibition by agar dilution assay; format: functional; summary of the method: as §1
Bacteroides fragilis = test: Antibacterial activity against Bacteroides fragilis ATCC 25285 assessed as growth inhibition by agar dilution assay; format: functional; summary of the method: as §1
[2] = Cytotoxicity against CHL cells assessed as cell viability after 24 hrs by MTT assay; format: cell-based, Cricetulus griseus; conditions: chinese hamster
Summary of the method: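 CHL fibroblasts seeded at about 5 × 10^4 cells/mL, incubated overnight at 37 °C, 5% CO2, then exposed to compound at different concentrations for 24 h. Viability read by MTT, absorbance at 570 nm, relative to cells in medium alone (100%). Triplicate.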

Cc1cc(O)c2c(c1)C(=O)c1c(I)c(O)c(I)c(O)c1C2=O
MIC (Staphylococcus aureus): 8 µg/mL (≈ 15.3 µM) | MIC [1]: 4 µg/mL (≈ 7.66 µM) | MIC (Streptococcus pneumoniae): 64 µg/mL (≈ 123 µM) | MIC (Pseudomonas aeruginosa): > 256 µg/mL | MIC (Bacteroides fragilis): 256 µg/mL (≈ 490 µM) | IC90 at 24 h [2]: 256 µg/mL (≈ 490 µM)
